Results published in article PMC8453865 (Clinical Pharmacology in Drug Development, 2021).
Where “and” joins values, the source holds several entries; their conditions need not be identical. Identical values can stand only once.

Key:
[1] = test system: BCRP; conditions: in vitro; cited from earlier work
[2] = cited from earlier work
[3] = test system: OATP1B3; conditions: in vitro; cited from earlier work
[4] = test system: CYP2B6; conditions: in vitro, via activation of the pregnane X receptor and constitutive androstane receptor; cited from earlier work
[5] = test system: OATP1B1; conditions: in vitro; cited from earlier work
[6] = test system: CYP3A4; conditions: in vitro, via activation of the pregnane X receptor and constitutive androstane receptor; cited from earlier work
[7] = test system: CYP2C9; conditions: 14 patients, repeat-dose dabrafenib (HPMC capsules); cited from earlier work
[8] = test system: OATP1B1/1B3; assay: Effect of dabrafenib; format: in vivo, human
[9] = cited from earlier work; remark: listed apart in the source
[10] = in vivo; cited from earlier work
[11] = human, plasma
[12] = Safety and tolerability in patients; format: in vivo, human; conditions: 16 patients, midazolam 3 mg
Summary of the method: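 Open-label, fixed-sequence study in patients with BRAF V600 mutation–positive tumours. CYP3A and OATP1B1/1B3 probe substrates (3 mg and 10 mg) were given together on day 1, then with the test compound (150 mg twice daily, days 8–23) on days 8 and 22, after an overnight fast of at least 8 h. Monitoring covered physical examination, vital signs, 12-lead ECG, haematology and clinical chemistry, and AEs graded by NCI CTCAE v4.03.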

[13] = test system: CYP3A4; assay: Effect of dabrafenib
[14] = test system: CYP3A4/CYP1A2; conditions: 14 patients, repeat-dose dabrafenib (HPMC capsules); cited from earlier work
[15] = repeat dabrafenib dosing 150 mg twice daily (steady state) vs rosuvastatin alone
[16] = clinical study, coadministration with gemfibrozil
[17] = initial administration of dabrafenib vs midazolam alone

CC(C)(C)c1nc(-c2cccc(NS(=O)(=O)c3c(F)cccc3F)c2F)c(-c2ccnc(N)n2)s1 [dabrafenib]
inhibition of BCRP [1]: inhibitors | AUC HPMC/gelatin ([2]; dabrafenib HPMC capsules vs gelatin capsules): 1.8 fold | median terminal‐phase half‐life (t1/2) ([2]; single oral dose of dabrafenib): ≈ 8 hours | time of peak plasma concentrations after dosing ([2]; single oral dose of dabrafenib): approximately 2 hours | oral bioavailability ([2]; single oral dose relative to an intravenous microdose): 94.5% | inhibition of OATP1B3 [3]: inhibitors | induction of CYP2B6 [4]: induces | inhibition of OATP1B1 [5]: inhibitors | induction of CYP3A4 [6]: induces

CC(C)(C(=O)O)c1nc(-c2cccc(NS(=O)(=O)c3c(F)cccc3F)c2F)c(-c2ccnc(N)n2)s1 [carboxy‐dabrafenib]
inhibition of OATP1B3 [3]: inhibitors | inhibition of OATP1B1 [5]: inhibitors

CC(=O)C[C@@H](c1ccccc1)c1c(O)c2ccccc2oc1=O [S‐warfarin]
decrease in single‐dose AUC [7]: 37%

CC(C)c1nc(N(C)S(C)(=O)=O)nc(-c2ccc(F)cc2)c1/C=C/[C@@H](O)C[C@@H](O)CC(=O)O [rosuvastatin]
increase in rosuvastatin Cmax ([8]; dabrafenib at initiation of dosing vs rosuvastatin alone): 1.9 fold | increase in rosuvastatin AUC0‐∞ [8, 15]: 7% | increase in rosuvastatin Cmax [8, 15]: 2.56 fold and 2.6 fold | rosuvastatin AUC change with gemfibrozil [9, 16]: 1.9 fold | rosuvastatin Cmax change with gemfibrozil [9, 16]: 2.21 fold | alteration in the PK parameters of rosuvastatin ([9]; healthy volunteer study, after 6 days of rifampin (inducer) dosing): no significant alteration | rosuvastatin AUC increase with tipranavir/ritonavir ([9]; tipranavir/ritonavir 500 mg/200 mg twice daily for 11 days): 26% | excreted unchanged in the feces [10]: 90%

Cc1ncc2n1-c1ccc(Cl)cc1C(c1ccccc1F)=NC2 [midazolam]
Tmax [11]: 15 min | grade 4 presyncope attributed to midazolam dosing [12]: 1 patient | change in midazolam AUC0‐∞ [13, 17]: no change | decrease in midazolam Cmax [13, 17]: 1% | effect of dabrafenib on midazolam tmax ([13]; initial and repeat dabrafenib dosing vs midazolam alone): No effect | decrease in midazolam Cmax ([13]; repeat dabrafenib dosing 150 mg twice daily (steady state) vs midazolam alone): 47%

CC(C)c1nc(-c2cccc(NS(=O)(=O)c3c(F)cccc3F)c2F)c(-c2ccnc(N)n2)s1 [desmethyl‐dabrafenib]
inhibition of BCRP [1]: inhibitors | inhibition of OATP1B3 [3]: inhibitors | inhibition of OATP1B1 [5]: inhibitors

CC(=O)C[C@H](c1ccccc1)c1c(O)c2ccccc2oc1=O [R‐warfarin]
decrease in single‐dose AUC [14]: 33%

CC(C)(CO)c1nc(-c2cccc(NS(=O)(=O)c3c(F)cccc3F)c2F)c(-c2ccnc(N)n2)s1 [hydroxy‐dabrafenib]
terminal half‐life of metabolite ([2]; dabrafenib metabolites): 582 min | inhibition of OATP1B3 [3]: inhibitors | inhibition of OATP1B1 [5]: inhibitors
